In ChEMBL document CHEMBL2440109, “Synthesis and antimycobacterial activity of isoniazid derivatives from renewable fatty acids” (2013):
Converted amounts (≈) assume the structure as drawn.

Test system: Mycobacterium tuberculosis
Experiment: Antimycobacterial activity against Mycobacterium tuberculosis H37Rv ATCC 27294 after 7 days by REMA assay
Format: functional
Conditions: H37Rv ATCC 27294, 168 h
Summary of the method: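 MIC by resazurin microtiter assay. Bacteria suspended in sterile water with glass beads, vortexed, turbidity set to McFarland tube 1 (3.2 × 10^6 CFU/mL), then diluted 1:20 in Middlebrook 7H9. Compounds in DMSO, two-fold serial dilutions (100.0-3.2 µg/mL) in 7H9 with 10% OADC. Incubated 37 °C for 7 days, resazurin added, further 2 days at 37 °C. MIC read from colour change.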

| Structure (SMILES) | MIC |
| --- | --- |
| CCCCCCCCCCCCCCCC(=O)NNC(=O)c1ccncc1 | 0.015 µg/mL (≈ 0.0399 µM) |
| CCCCCCCCCCCCCCCCCC(=O)NNC(=O)c1ccncc1 | 0.03 µg/mL (≈ 0.0743 µM) |
| CCCCCCCC/C=C\CCCCCCCC(=O)NNC(=O)c1ccncc1 | 0.015 µg/mL (≈ 0.0374 µM) |
| CCCCCCCC/C=C/CCCCCCCC(=O)NNC(=O)c1ccncc1 | 0.03 µg/mL (≈ 0.0747 µM) |
| CCCCCC[C@@H](O)C/C=C\CCCCCCCC(=O)NNC(=O)c1ccncc1 | 0.03 µg/mL (≈ 0.0718 µM) |
| CCCCC/C=C\C/C=C\CCCCCCCC(=O)NNC(=O)c1ccncc1 | 0.125 µg/mL (≈ 0.313 µM) |
| CC/C=C\C/C=C\C/C=C\CCCCCCCC(=O)NNC(=O)c1ccncc1 | 0.06 µg/mL (≈ 0.151 µM) |
| NNC(=O)c1ccncc1 [ISONIAZID] | 0.06 µg/mL (≈ 0.438 µM) |
| CCCCCCCC/C=C\CCCCCCCC(=O)O [OLEIC ACID] | 100 µg/mL (≈ 354 µM) |
| CCCCCCCC/C=C\CCCCCCCC(=O)NN [OLEOHYDRAZIDE] | 50 µg/mL (≈ 169 µM) |
| CO[C@H]1/C=C/O[C@@]2(C)Oc3c(C)c(O)c4c(O)c(c(/C=N/N5CCN(C)CC5)c(O)c4c3C2=O)NC(=O)/C(C)=C\C=C\[C@H](C)[C@H](O)[C@@H](C)[C@@H](O)[C@@H](C)[C@H](OC(C)=O)[C@@H]1C [RIFAMPIN] | 0.03 µg/mL (≈ 0.0365 µM) |
